The source of these data is ChEMBL document CHEMBL1135994, “Potent, novel in vitro inhibitors of the Pseudomonas aeruginosa deacetylase LpxC” (J Med Chem, 2002).

The structures appear in SMILES notation.

The target in the experiment is T1, UDP-3-O-acyl-N-acetylglucosamine deacetylase (Pseudomonas aeruginosa (strain ATCC 15692 / PAO1 / 1C / PRS 101 / LMG12228), UniProt P47205).
T1 sequence (P47205 whole entry): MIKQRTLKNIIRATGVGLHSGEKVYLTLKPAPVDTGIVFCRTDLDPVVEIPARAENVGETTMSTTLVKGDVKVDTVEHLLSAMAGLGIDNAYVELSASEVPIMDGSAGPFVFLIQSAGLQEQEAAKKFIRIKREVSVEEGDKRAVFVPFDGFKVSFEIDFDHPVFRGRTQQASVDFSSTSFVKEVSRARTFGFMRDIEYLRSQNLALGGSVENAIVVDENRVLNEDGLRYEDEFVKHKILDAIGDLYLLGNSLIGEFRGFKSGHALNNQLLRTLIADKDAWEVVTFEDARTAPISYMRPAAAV
As to the kind of experiment: Inhibition of Pseudomonas aeruginosa UDP-3-O-acyl-N-acetylglucosamine Deacetylase (LpxC) in vitro. The essentials: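 Purified recombinant P. aeruginosa LpxC (IPTG-induced, zinc-reconstituted) at 2 nM incubated with 150 nM [3H-acetyl]-UDP-3-O-(R-3-hydroxydecanoyl)-GlcNAc for 90 min at room temperature (22 °C). Buffer is sodium phosphate pH 7.5 with 1 mg/mL BSA. Stopped with activated charcoal suspension. Released [3H]-acetate in the clarified supernatant counted by scintillation. 5 mM EDTA controls define nonspecific tritium release. IC50 determined.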
In the case of `CCCc1cc(C2=NC(C(=O)NO)CO2)cc(OC(F)(F)F)c1OC` (stereo not drawn), it took 0.5 µM to reach half-maximal inhibition (IC50). In other words, the sub-micromolar range. Turning to `O=C(NO)C1COC(c2ccc(COc3cccc([N+](=O)[O-])c3)cc2)=N1` (stereo not drawn), the IC50 (commonly the concentration that gives 50% inhibition) was determined as 0.56 µM. Then `C=CCCOc1ccc(C(=O)NC(CO)C(=O)NO)cc1` (stereo not drawn), with 3.9 µM; and `O=C(NO)C1CCOC(c2ccc(F)c(C(F)(F)F)c2)=N1` (stereo not drawn), with 21.2 µM; and `O=C(NO)C1CSC(c2ccc(OC(F)(F)F)cc2)=N1` (stereo not drawn), with 21.7 µM. Then `CCOc1cc(C2=NC(C(=O)NO)CO2)ccc1F` (stereo not drawn), with 1 µM. To `CC(=O)Nc1ccc(C2=NC(C(=O)NO)CO2)cc1` (stereo not drawn) belongs above 30 µM; to `C=CCc1c(C)c(C2=NC(C(=O)NO)CO2)cc(F)c1OC` (stereo not drawn), 3.3 µM. The molecule `C=CCOc1ccc(C2=NC(C(=O)NO)CO2)cc1C(F)(F)F` (stereo not drawn) gave a half-inhibitory concentration (IC50) of 2.2 µM. `Cc1cc(C2=NC(C(=O)NO)CO2)ccc1F` (stereo not drawn) returned an IC50 of 1.2 µM. To `CCCc1cc(C2=NC(C(=O)NO)CO2)ccc1F` (stereo not drawn) belongs 0.96 µM. For `CCCCn1nc(C2=NC(C(=O)NO)CO2)c2ccccc21` (stereo not drawn), the IC50 is 10 µM.

With `O=C(NO)C1COC(c2cccc(C(F)(F)F)c2)=N1` (stereo not drawn), the midpoint of inhibition, the IC50, lay at 2.5 µM. To `C=CCCOc1ccc(C2=NC(C(=O)NO)CS2)cc1` (stereo not drawn) belongs 58.7 µM; to `O=C(NO)C1COC(c2cnn(-c3ccccc3)c2C(F)(F)F)=N1` (stereo not drawn), above 30 µM.

`CCCc1cc(C2=NC(C(=O)NO)CS2)cc(OC(F)(F)F)c1OC` (stereo not drawn) showed an IC50 of 17.8 µM.

Regarding `C=CCOc1ccc(C2=NC(C(=O)NO)CO2)cc1F` (stereo not drawn), half-maximal inhibition (IC50) was put at 1.4 µM. To `CCCCc1ccc(C2=NC(C(=O)NO)CO2)cc1` (stereo not drawn) belongs 7.3 µM; to `Cc1ccc(C2=NC(C(=O)NO)CS2)cc1` (stereo not drawn), 38.5 µM; to `CCCc1cc(C(=O)NC(CO)C(=O)NO)cc(OC(F)(F)F)c1OC` (stereo not drawn), above 50 µM. As to `O=C(NO)C1COC(c2ccc(OCc3cccc([N+](=O)[O-])c3)cc2)=N1` (stereo not drawn), half-maximal inhibition (IC50) was put at 1 µM. Then `CCOc1cc(C(=O)NC(CO)C(=O)NO)ccc1F` (stereo not drawn), with 46 µM. For `Cc1ccc(C2=NC(C(=O)NO)CCO2)cc1` (stereo not drawn), the IC50 was above 50 µM. To `C=CCOc1ccc(C(=O)NC(CO)C(=O)NO)cc1OC(F)(F)F` (stereo not drawn) belongs 7.5 µM; to `C=CCCOc1ccc(C2=NC(C(=O)NO)CO2)cc1` (stereo not drawn), 5.6 µM; to `CCCCCCCOc1ccc(C2=NC(C(=O)NO)CO2)cc1` (stereo not drawn), above 30 µM. `Cc1c(C2=NC(C(=O)NO)CS2)cnn1-c1ccccc1` (stereo not drawn) had an IC50 above 60 µM. For `Cc1ccc(C(=O)NC(CO)C(=O)NO)cc1` (stereo not drawn), the IC50 was above 50 µM. Regarding `O=C(NO)C1COC(c2[nH]c3ccc(F)cc3c2Cl)=N1` (stereo not drawn), the 50% inhibitory concentration (IC50) was 0.3 µM.

Molecule `O=C(NO)C1COC(c2cc3cc(F)ccc3[nH]2)=N1` (stereo not drawn) showed a concentration for half-maximal inhibition (IC50) of 1.6 µM. Then `O=C(NO)C1COC(c2ccc(F)c(Br)c2)=N1` (stereo not drawn), with 4.9 µM; and `O=C(NO)C1COC(c2ccc(C(F)(F)F)nc2)=N1` (stereo not drawn), with 10 µM. Then `CCCc1ccc(-c2ccc(C3=NC(C(=O)NO)CO3)cc2)cc1` (stereo not drawn), with 0.28 µM; and `O=C(NO)C1COC(c2ccc(F)c(C(F)(F)F)c2)=N1` (stereo not drawn), with 1.3 µM. Take `O=C(NO)C1CSC(c2ccc(F)cc2)=N1` (stereo not drawn): the IC50 was 62.5 µM. In turn, `C=CCOc1ccc(C2=NC(C(=O)NO)CO2)cc1OC(F)(F)F` (stereo not drawn) displayed a half-inhibitory concentration (IC50) of 0.12 µM. To `O=C(NC(CO)C(=O)NO)c1n[nH]c2ccccc12` (stereo not drawn) belongs 13 µM. In turn, `COc1ccc(C2=NC(C(=O)NO)CO2)cc1OC(F)(F)F` (stereo not drawn) displayed an IC50 of 0.16 µM. Turning to `O=C(NO)C1CCOC(c2cc3cc(F)ccc3[nH]2)=N1` (stereo not drawn), the IC50 is 31.2 µM.

Regarding `C=CCCOc1ccc(C2=NC(C(=O)NO)CO2)cc1OC(F)(F)F` (stereo not drawn), 0.35 µM corresponded to half-maximal inhibition (IC50). Compared with the last molecule, the IC50 is about 89-fold lower. `O=C(NO)C1COC(c2[nH]nc3ccccc23)=N1` (stereo not drawn) came in with an IC50 of 5.5 µM. For the molecule `O=C(NO)C1COC(c2cccc(OC(F)(F)F)c2)=N1` (stereo not drawn), the IC50 was found to be 6 µM. This IC50 and that of the molecule before are within 1.5-fold of each other. To `COc1c(F)cc(C2=NC(C(=O)NO)CO2)cc1Br` (stereo not drawn) belongs 9 µM; to `O=C(NO)C1COC(c2ccc(O)cc2)=N1` (stereo not drawn), above 30 µM; to `Cc1ccc(C2=NC(C(=O)NO)CO2)cc1` (stereo not drawn), 20 µM. `O=C(NO)C1COC(c2ccccc2OC(F)(F)F)=N1` (stereo not drawn) yielded an IC50 above 10 µM. Regarding `CC(=O)c1ccc(C2=NC(C(=O)NO)CO2)cc1` (stereo not drawn), the IC50 turned out to be 18 µM.

`O=C(NO)C1COC(c2ccc(I)cc2)=N1` (stereo not drawn) came in with a concentration for half-maximal inhibition (IC50) of 5.5 µM. To `CC(C)=CCOc1ccc(C2=NC(C(=O)NO)CO2)cc1OC(F)(F)F` (stereo not drawn) belongs 0.19 µM; to `O=C(NO)C1COC(c2ccc(OCc3ccccc3C(F)(F)F)c(F)c2)=N1` (stereo not drawn), 9.6 µM. Molecule `O=C(NO)C1COC(c2ccc(C(F)(F)F)cc2)=N1` (stereo not drawn) had an IC50 of 7.8 µM. To `O=C(NO)C1COC(c2ccc([N+](=O)[O-])cc2)=N1` (stereo not drawn) belongs 5.4 µM; to `O=C(NO)C1COC(c2ccc(OC(F)(F)F)c(Cl)c2)=N1` (stereo not drawn), 30 µM; to `O=C(NO)C1COC(c2cc(F)cc(C(F)(F)F)c2)=N1` (stereo not drawn), 25 µM. To `O=C(NO)C1COC(c2ccc(OCc3cccc(C(F)(F)F)c3)c(F)c2)=N1` (stereo not drawn) belongs 0.84 µM; to `O=C(NO)C1COC(c2ccc(OC(F)(F)F)cc2)=N1` (stereo not drawn), 5 µM.

`Cc1c(C2=NC(C(=O)NO)CO2)cnn1-c1ccccc1` (stereo not drawn) gave an IC50 above 30 µM. Then `O=C(NC(CO)C(=O)NO)c1ccc(F)cc1` (stereo not drawn), with above 50 µM. Then `O=C(NO)C1COC(c2ccc(OCc3cccc(F)c3)c(OC(F)(F)F)c2)=N1` (stereo not drawn), with 0.25 µM. `CCCCn1nc2ccccc2c1C1=NC(C(=O)NO)CO1` (stereo not drawn) yielded an IC50 of 12 µM. `CN(C)c1ccc(C2=NC(C(=O)NO)CO2)cc1` (stereo not drawn) came in with an IC50 of 4.9 µM. Against the preceding molecule, the IC50 is about 2.4-fold lower.

Molecule `O=C(NO)C1COC(c2ccc(Br)cc2)=N1` (stereo not drawn) came in with an IC50 of 2.7 µM. Then `O=C(NO)C1COC(c2ccc(F)cc2)=N1` (stereo not drawn), with 6 µM.
